CaV13 ICDI inh: Primary screen for inhibitors of IQ motif and Ca2+-dependent inactivation inhibitor domain binding in CACNA1D, Förster resonance energy transfer in living cells, …. AID 743397. inhibition, % at 12.3 µM. HEK cells, CFP/YFP FRET ICDI-IQ, plate reader, 10 min; percent FRET-ratio fall versus neutral wells. 0.098% of 340,000 active;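 active means mean replicate inhibition of at least 30% and at least 1% of replicates passing that level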;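 further: 0% = median of the neutral control wells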
INS-1E GSIS act: GLuc luminescence reporter in INS-1E cells, primary screen for activators of glucose-dependent secretion of insulin; INS-1E GLuc reporter insulin secretion, 2-3 h; activation, % at 16.6 µM; 0.61% of 370,000 active; AID 743287, 2014;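 active means lowest replicate activation of at least 40%, so every replicate reaches that level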;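 further: 0% = median of neutral control wells and 100% = median of IBMX positive control wells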
XiGFP reactiv: activators of inactive X chromosome reactivation, primary screen, imaging, XiGFP fibroblasts, GFP high-content imaging, set 2. XiGFP mouse fibroblasts, % GFP-positive cells imaging, 3 d; cells co-treated with 5-aza-dC sensitizer; scaled so ellipticine positive control = 100%. activation, % at 7.58 µM. 0.055% of 360,000 active. AID 743238, 2013;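 active means mean normalized replicate activation at least 10% and every replicate at or above 10%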;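 further: 0% = median of on-plate neutral control wells and 100% = ellipticine 6 µM median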
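Material: XiGFP fibroblasts, SV40-immortalized; Buffer or medium: DMEM containing 5-aza-dC; Compound dosing: single point; Times: 3 days compound exposure.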
FXN GAA850 act: FXN promoter activators, primary screen, cell-based, luciferase luminescence, HEK293 lucGAA850; HEK293 lucGAA850 FXN promoter luciferase reporter, 24 h; percent of 10 µM SAHA response; 0.56% of 360,000 active; AID 540364, 2011; activation, % at 6 µM;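 active means activation above the average of all compounds screened plus 3 SD, cutoff fixed separately per campaign, cut at about 7.5% in these data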;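 further: 0% = DMSO wells and 100% = 10 µM SAHA wells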
GAA30 FXN cntr: GAA30 FXN promoter activators, confirmation, counter-screen for GAA850 frataxin promoter activator project, cell-based, luminescence, HEK293, lucGAA30, triplicate; shares compounds with FXN GAA850 act; HEK293 lucGAA30 FXN promoter luciferase, 24 h; DMSO = 0%, 5 µM ipriflavone = 100%; activation, % at 6 µM; 66% of 1,900 active; AID 588350, 2011;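 active means mean activation above the mean of solvent-only control wells plus 3 SD, cut at about 22% in these data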;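 further: counterscreen of GAA850 promoter hits where activity marks nonselective or luminescence artifacts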
FXN GAA850 conf: FXN GAA850 promoter activators in reporter cells, confirmation, cell-based, luminescence, HEK293 lucGAA850, triplicate; shares compounds with FXN GAA850 act; HEK293 lucGAA850 FXN promoter luciferase reporter, 24 h; 100% = activation by SAHA; activation, % at 6 µM; 86% of 1,900 active;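 active means mean activation above a set limit taken from the primary screen, cut at about 8% in these data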;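 further: 0% = DMSO wells and 100% = 10 µM SAHA wells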
An asterisk follows results filed as active; . = no result given. Compounds with a hit are over-represented: about 1% of the library has one in this group of screens.

SMILES | CaV13 ICDI inh | INS-1E GSIS act | XiGFP reactiv | FXN GAA850 act | GAA30 FXN cntr | FXN GAA850 conf
CC(C)c1ccc(NC(=O)c2cccc(Br)c2)cc1 | -8 | -3 | 0 | 8.2* | 110* | 49*
COc1cccc(NC(=O)Cc2ccccc2)c1 | -5 | -27 | 0 | 0 | . | .
O=C(O)c1ccccc1NCCO | -5 | 9 | 0 | 0 | . | .
c1ccc(-c2cc3nccc(-c4ccccn4)n3n2)cc1 | -7 | 9 | 0 | 8.0* | 106* | 29*
CC(C)NC(=O)Nc1cccc2c1O[C@@H](CN(C)Cc1ccc(C(=O)O)cc1)[C@@H](C)CN([C@@H](C)CO)C2=O | . | -7 | 0 | . | . | .
COc1ccc(OC(F)(F)F)cc1CC1(C)C(=O)Nc2ccc(-c3ccsc3)cc21 (configuration not stated) | -5 | 1 | 0 | 13* | 17 | 9.0*
CC(C)C(=O)Nc1ccc(-c2nc3cccnc3o2)cc1 | -5 | 13 | . | 4 | . | .
Nc1ccccc1C#CC(=O)c1ccccc1 | -5 | 71 | 0 | 14* | -8 | 0
Cc1cccc(Nc2nc(-c3sc(C)nc3C)cs2)c1 | -2 | -2 | 0 | 8.5* | 97* | 32*
CCNC(=O)C[C@H]1CC[C@H](NC(=O)C2CCC2)[C@@H](CO)O1 | . | 15 | 0 | . | . | .
Cc1nn2c(-c3ccccc3)ccnc2c1-c1ccccc1 | -5 | . | . | 2 | . | .
COC(=O)[C@@]1(C)[C@H]2C(=O)N(Cc3ccccc3)C(=O)[C@H]2[C@H]2CN=C(SCc3ccc(C)cc3)N21 | -4 | -15 | 0 | 10* | 32* | 12*
CCCC(=O)Nc1ccc2c(c1)OC[C@H](C)N(C(=O)C1CCCC1)C[C@H](C)[C@@H](OC)CN(C)C2=O | . | -4 | 0 | . | . | .
O=[N+]([O-])c1ccc(S(=O)(=O)c2cccc(C(F)(F)F)c2)nc1 | . | . | . | 14* | -113 | -34
CN(Cc1ccccc1)c1nc2c(c(=O)[nH]c(=O)n2C)n1C | 1 | . | . | 2 | . | .
CCCNC(=O)C[C@H]1CC[C@H]2[C@@H](COC[C@H](O)CN2C(=O)Nc2cccc(Cl)c2)O1 | . | -16 | 0 | . | . | .
CN(C)CC#Cc1ccc([C@@H]2[C@@H](CO)N3CCCCN(C(=O)NC4CCCC4)C[C@@H]23)cc1 | . | 18 | 0 | . | . | .
CCOC(=O)c1ccc(N2Cc3ccccc3C2=NC(=O)c2cccs2)cc1 | -4 | 0 | 0 | 9.3* | 53* | 23*
O=C(Cc1ccccn1)NCC[C@H]1CC[C@H](NC(=O)CN2CCOCC2)[C@H](CO)O1 | . | 3 | 0 | . | . | .
O=C(NC(=S)Nc1cccnc1Cl)c1ccco1 | -2 | 1 | 0 | 7.8* | 64* | 20*
COc1ccc(Nc2cnn(-c3nc4ccccc4s3)c(=O)c2Cl)cc1 | -5 | 4 | 0 | 20* | 31* | 39*
CC1(Cc2ccccc2OC(F)(F)F)C(=O)Nc2ccc(S(=O)(=O)NC3CCCCC3)cc21 (configuration not stated) | -6 | -38 | 0 | 6 | . | .
C[C@H](CO)N1C[C@H](C)[C@H](CN(C)C(=O)N[C@H](C)c2ccccc2)OCc2ccccc2-c2c(n(C)c3ccccc23)C1=O | -5 | -6 | 0 | 14* | -6 | 4
O=C1[C@H]2[C@@H](c3ccc(F)cc3)N3C(=O)N(c4cccc(Br)c4)C(=O)[C@@]3(Cc3ccccc3)[C@H]2C(=O)N1C1CCCCC1 | -3 | 7 | 0 | 6 | . | .
Fc1ccc(-n2c(Cc3cccs3)n[nH]c2=S)cc1Cl | -16 | 57 | . | 3 | . | .
SMILES | CaV13 ICDI inh | INS-1E GSIS act | XiGFP reactiv | FXN GAA850 act | GAA30 FXN cntr | FXN GAA850 conf
C[C@H](CO)N1C[C@H](C)[C@H](CN(C)C)Oc2ccc(NC(=O)Cc3cn(C)c4ccccc34)cc2C1=O | . | -4 | 0 | . | . | .
COc1ccc(/C=N/NC(=O)C(C)n2nnc3ccccc32)cc1OC (configuration not stated) | -5 | . | . | 8.5* | 20 | 11*
CCCC(=O)N1CCN(c2nc3ccccc3s2)CC1 | -15 | -3 | 0 | 5 | . | .
COc1cc(F)ccc1CN1CCC(n2nccc2NC(=O)C2CCOC2)CC1 (configuration not stated) | -6 | 6 | 0 | -1 | . | .
CCN(C[C@H]1N[C@@](C)(C(=O)OC)[C@H]2C(=O)N(Cc3ccccc3)C(=O)[C@@H]12)C(=O)Nc1ccc(OC)cc1 | -5 | -20 | 0 | 9.4* | 27* | 9.3*
O=C(/C=C/c1ccccc1)/C=C/c1ccccc1 | -19 | -35 | 2 | 7.9* | 32* | 30*
O=C(Nc1cc(F)ccc1F)N1C[C@H]2[C@@H](c3ccccc31)[C@@H](CO)N2Cc1ccncc1 | . | 4 | 0 | . | . | .
Cn1cnc2cc(NC(=O)c3ccc(Cl)cc3)ccc21 | -7 | . | 0 | 9.3* | 95* | 42*
CC1S/C(=N/N=C2CCC(C(C)(C)C)CC2)NC1=O (configuration not stated) | -2 | 5 | 0 | 14* | 28* | 7.6*
COC(=O)C1=C(C)N(Cc2cccc(C(F)(F)F)c2)C(=NCc2ccccc2C(F)(F)F)NC1c1cccc(C(F)(F)F)c1 (configuration not stated) | -7 | . | 1 | . | . | .
Cc1ccc(S(=O)(=O)N(C)C)cc1NC(=O)CSc1ncc(C(F)(F)F)cc1Cl | -3 | -26 | 0 | 2 | . | .
CCN1C(=O)/C(=C/c2cccs2)N(C)C1=S | -3 | . | . | 2 | . | .
COc1cc(/C=N/O)ccc1OCc1ccccc1Cl | -5 | 48 | 0 | 12* | 122* | 38*
NC(=O)c1ccsc1NC(=O)CSc1ccccc1F | -9 | 11 | . | 8.2* | 89* | 27*

Bioassay records from PubChem.
